Test system: MS2 coat protein
Test: apparent Kd, MS2 coat protein; higher = weaker binding; RNA-MaP array; FMN 200 µM where present
Method in brief: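 SNAP-549-labelled MS2 coat protein, doubled from 0.7 or 1.5 nM to 3 µM, was titrated over designs transcribed by stalled E. coli RNA polymerase on Illumina sequencing-chip clusters. Titrations were run without and then with constant ligand in 100 mM Tris-HCl pH 7.5, 80 mM KCl, 4 mM MgCl2, BSA, DTT, yeast tRNA and Tween-20. The apparent Kd is the median of filtered per-cluster fits to green signal normalised to red-channel RNA signal and control-cluster median Fmax.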

[1] = designed as: OFF switch for flavin mononucleotide, no ligand
[2] = ligand present: flavin mononucleotide, designed as: OFF switch for flavin mononucleotide
[3] = designed as: ON switch for flavin mononucleotide, no ligand
[4] = ligand present: flavin mononucleotide, designed as: ON switch for flavin mononucleotide

| Sequence | apparent Kd [1] [nM] | apparent Kd [2] [nM] | apparent Kd [3] [nM] | apparent Kd [4] [nM] |
| --- | --- | --- | --- | --- |
| CUUUUGUGAGGAUAUCAGUAGUAAAUAAAUUAAAUUACUACUGAGAAGGCACAUGAGGAUCACCCAUGUUCCUC | 38.3 | 249 | – | – |
| CUUUUGUGAGGAUAUCAGUAGUAAAUAAUUAAAAUUACUACUGAGAAGGCACAUGAGGAUCACCCAUGUUCCUC | 42.2 | 284 | – | – |
| CUUUUGUGAGGAUAUCAGUAGUAGAACAAUAGUACUACUACUGAGAAGGCACAUGAGGAUCACCCAUGUUCCUC | 62.5 | 455 | – | – |
| CUUUUGUGAGGAUAUCAGUAGUAGAACAAUAGUACUACUACUGAGAAGGCACAUGAGGAUCACCCAUGUUCCUU | 16 | 35.6 | – | – |
| CUUUUGUGAGGAUAUCAGUAGUAGAACAAUAGUACUACUACUGAGAAGGCACAUGAGGAUCACCCAUGUUCUUC | 33.5 | 118 | – | – |
| CUUUUGUGAGGAUAUUAGUAGUAAAAAAAUAAAAUUACUACUGAGAAGGCACAUGAGGAUCACCCAUGUUCUUC | 19 | 98.1 | – | – |
| CUUUUGUGAGGAUAUUAGUAGUAAAUAAAUAAUAUUACUACUGAGAAGGCACAUGAGGAUCACCCAUGUUCCUC | 37 | 302 | – | – |
| CUUUUGUGAGGAUAUUAGUAGUAAAUAAAUAUAAUUACUACUGAGAAGGCACAUGAGGAUCACCCAUGUUCCUC | 34.1 | 186 | – | – |
| CUUUUGUGAGGAUAUUCGUAGUAAAUGAAUAAAAUUAUUACGGAGAAGGCACAUGAGGAUCACCCAUGUUCCUC | 42.2 | 343 | – | – |
| CUUUUGUGAGGAUAUUCGUAGUAGGGUCAUGGUACUAUUACGGAGAAGGCACAUGAGGAUCACCCAUGUUCCUU | 15.4 | 45.1 | – | – |
| CUUUUGUGAGGAUAUUGGUAGUAAAUAAAUAAAAUUACUACUGAGAAGGCACAUGAGGAUCACCCAUGUUCCUC | 31.2 | 221 | – | – |
| CUUUUUUUUGUGAGGAUAUACUGUUAUUAAAGUUAGUAGAAGGUACAUGAGGAUCACCCAUGUUAAUUACUUUA | 14.2 | 13.8 | – | – |
| GAAAAGGUAGGAUAUACGAAAAAAAAGGGUAGAAAAAAUACACAUGAGGAUCACCCAUGUAGAAGGACCAAAAG | 31.5 | 130 | – | – |
| GAAAGGGCAGGAUAUGCAGAGAGAGAGAGAGAGAGAAAAAAACAUGAGGAUCACCCAUGUAGAAGGGCCGAAAG | 34.8 | 39.1 | – | – |
| GAAGCAUGCAAUAACAUGAGGAUCACCCAUGUGAAAACACGUGAGGAUAUUGAUCUGAAGAAGAUCGAGAAGGCACCGUGCUAA | – | – | 13.4 | 9.92 |
| GAAUAGGCAGGAUAUACAUGAGGAUCACCCAUGUGCCGGCGAAAGGUACGUUCGAAAGGUAGAAGGGCCUAAAC | 78.6 | 288 | – | – |
| GAAUUCGCAUGAGGAUAUGCACUCAUUUCAUGUGCAGAAGGUAUAUCAUUAGACAUGAGGAUCACCCAUGUAUUGGUCAUUAAC | – | – | 15.2 | 14 |
| GAAUUCGCAUGAGGAUAUGCUCCCGUUUCGGGAGCAGAAGGCAUGUCAUAAGACAUGAGGAUCACCCAUGUAGUUAAGAUUGAA | – | – | 196 | 11.3 |
| GACAUACAUGAGGAUCACCCAUGUUCAGACGGGCAAGGAUAUGUGUGGAAACCAUACUAUACAGAAGGUGUCUGUC | – | – | 26.5 | 17.6 |

| Sequence | apparent Kd [1] [nM] | apparent Kd [2] [nM] | apparent Kd [3] [nM] | apparent Kd [4] [nM] |
| --- | --- | --- | --- | --- |
| GACAUGAGGAUCACCCAUGUCCAACCAGAAGGCCAGAAACCAGGCCCUUGUAUCGGGCUUGGGAUGGAGGAUAUGGGCGCCGAA | – | – | 61.4 | 31.6 |
| GACAUGAGGAUCACCCAUGUCCAUGCAAGAGUAGUUGAGACCAGAAGGACCGUGCGGAGCGCAGGGUAGGAUAUGGAGCCCUCA | – | – | 32.4 | 9.46 |
| GACCCAAAUGAGAAGGUGUGUAUAAAUUAUGUACAAGGAUAUCGGUCGAGCGUGUUGACAUGAGGAUCACCCAUGUUGUGGGUU | – | – | 139 | 56.2 |
| GACGGUGAUGUAGGAUAUACGCUGGAAUACAGCGUAGAAGGACAUGAGGAUCACCCAUGUAAAGUGUCUCCGAAUAACACCGUC | 35.3 | 68.6 | – | – |
| GACUACGAGGGAGGAUAUCCUCAUUAAUUUGGUGGAGAAGGCCCUCUACAUGAGGAUCACCCAUGUAUCGCUAUAGUCAGACAU | – | – | 9.92 | 6.95 |
| GACUCGAAUGUAGGAUAUGCUGAGGAAUACUCAGCAGAAGGACAUGAGGAUCACCCAUGUCAAUGAGUGAAUAAUAAACGAGUC | 29.2 | 224 | – | – |
| GACUGAUUGUAGAAGGUACUUGACUAUAUAUUUUAUUCAUAUAGACAUGAGGAUCACCCAUGUAGUAAGGAUAUACUUUUAACA | – | – | 9.31 | 6 |
| GACUGGGCAGGAUAUACAUGAGGAUCACCCAUGUGUCUGCGUCAGGCACGUGUAGACGGUAGAAGGGCCUACAC | 11.6 | 13.6 | – | – |
| GACUUGCGCACAGGAUAUCCACAGAGCGGACGUGGAGAAGGGUGACAUGAGGAUCACCCAUGUACGUAAGUCUGGAUCACUUCC | – | – | 29.4 | 26.1 |
| GAGAAGUCAGGAUAUCCAUGGCGGCACUUGCGUGGUGGCGUGGAGAAGGGACAUGAGGAUCACCCAUGUAAAGA | 52.7 | 36.8 | – | – |
| GAGAAGUCAGGAUAUCCAUGGCGGCACUUGCGUGGUGGCGUGGAGAAGGGACAUGAGGAUCACCCAUGUAAAGG | 165 | 157 | – | – |
| GAGAAGUCAGGAUAUGCAUGGCGGGACUUGCGUCGUGGCGUGCAGAAGGGACAUGAGGAUCACCCAUGUAAAGG | 143 | 265 | – | – |
| GAGAAGUCAGGAUAUGCUGCUCGUCACUUGCGUGAUGAGUAGCAGAAGGGACAUGAGGAUCACCCAUGUAAAGA | 51.2 | 64.5 | – | – |
| GAGCGAAAGCUCAAUGUCGAUAGCAGAAGGACAUGCAAUAACAUGAAAACAUGAGGAUCACCCAUGUAGGAUAUGCUAUCGACU | 6.65 | 44.5 | – | – |
| GAGCGGCGUACAGGAUAUCCUACAUGAGGAUCACCCAUGUCACAUUUACACGAGAACGUGUACGAGGAGAAGGGUGGGUUCGUG | – | – | 287 | 588 |
| GAGCUCGAUGAGAAGGGUUACAUGAGGAUCACCCAUGUCGACCUUGGCGUAACAGGAUAUCAUCGGGCUCAGUGCGUUGACACA | 29.2 | 171 | – | – |
| GAGGAACAUGAGGAUCACCCAUGUGAGGAUAUGCAUAGUGAGCUAGUAGACGUUUAUUGCAGAAGGUACACUGA | 31.4 | 23.6 | – | – |
| GAGUAGUCAAAAGGAUAUUGAUUAUUGUAGGAUCAAGAAGGUUUUAACAUGAGGAUCACCCAUGUAGGACUAUUCCUGUGUAUC | – | – | 16.6 | 12.2 |
| GAGUCUCUAUUAGAACCGAUACGAACAUGAGGAUCACCCAUGUAGGAUAUGCUAAAAGUUGUGUUGCAGAAGGACAUUUAAUGC | 11.2 | 10.9 | – | – |

| Sequence | apparent Kd [1] [nM] | apparent Kd [2] [nM] | apparent Kd [3] [nM] | apparent Kd [4] [nM] |
| --- | --- | --- | --- | --- |
| GAGUGACAUGAGGAUCACCCAUGUGAGGAUAUCGGACGGACCUAGUUAACUUCCGCCGCGAGAAGGCACAUCGG | 98.7 | 33.8 | – | – |
| GAGUGACAUGAGGAUCACCCAUGUGAGGAUAUCGGACGGACCUUGUUGGCUUCCGCCGCGAGAAGGCACAUCGG | 201 | 45 | – | – |
| GAGUGCUGAGGAUAUACAUGAGGAUCACCCAUGUGCUUCAGCUAGGAGACUAGCAUUGGUAGAAGGCAGUACUC | 11.2 | 46 | – | – |
| GAGUGGUGGAGAGGAUAUACAUUGUUAUUCACUGUAGAAGGUUCUAACAUGAGGAUCACCCAUGUAGGACUAUUCCUGAGUUUU | – | – | 12.4 | 9.82 |
| GAUAAUAUAGGAUAUACAUGAGGAUCACCCAUGUCCCGAUAUUAGGAGGACCUCCUCGGUAGAAGGAUAUGUGC | 129 | 131 | – | – |
| GAUAGGACAGAGAAGGACAUAGCUAGAGAUACUAGCAUAAGAACUUUCACAUGAGGAUCACCCAUGUAGGAUAUCUGUCCUAUC | 4.96 | 5.53 | – | – |
| GAUAGGACAGAGAAGGACGUAGCUAGAGAUACUAGCAUUAAGUCCUCAACAUGAGGAUCACCCAUGUAGGAUAUCUGUCCUAUC | 6.23 | 6.71 | – | – |
| GAUAGGACAGAGAAGGACGUGGCUAGAGAUACUAGCAUAAAGGUCCAAACAUGAGGAUCACCCAUGUAGGAUAUCUGUCCUAUC | 6.59 | 8.89 | – | – |
| GAUCACUGAGGAUAUACACAGAUACAAAGUAUCUGAGCGUGACAUGAGGAUCACCCAUGUAGAAGGCAGAGGUC | 190 | 769 | – | – |
| GAUCCGUCCUAGAAGGCCAUCCAACAUGAGGAUCACCCAUGUGCGGACUGGAGGAUAUAGGUGGGAUAGGCCUAGGGCCCGGUC | – | – | 7.43 | 5.55 |
| GAUCGUAUCCUAGGAUAUUCAUAAAACAUGAGGAUCACCCAUGUUAACUUGGGAGAAGGAGGAUACGAUCAACAGCGAAAGCUG | – | – | 7.35 | 5.09 |
| GAUUAACAUGAGGAUCACCCAUGUCGUUUUAUGGGAGGAUAUACGUGGACCGUAGUCCGCGUAGAAGGCCUAAUUG | – | – | 125 | 30.4 |
| GAUUAACAUGAGGAUCACCCAUGUGAGGAUAUGGAAUGGCUCAUUUUUUGAUUCCCGUCUAGAAGGCACAUCUU | 71.8 | 83.8 | – | – |
| GAUUAACAUGAGGAUCACCCAUGUGAGGAUAUGGACUGGCUCACUUUCCGAUUCCCGUCUAGAAGGCGCAUCUU | 38.3 | 38.3 | – | – |
| GAUUACAAGUAAGGAUAUGUAUAUGAAACAUAUACAGAAGGUACAUGAGGAUCACCCAUGUUCUUGCAACGCGAAUAUGUAAUC | 17.2 | 21.6 | – | – |
| GAUUACAUCACAGGAUAUAGAAUAAAACAGAUUUUAGAAGGGUGAGCCUCGUCGACCGCGACAUGAGGAUCACCCAUGUUGUGU | – | – | 18.4 | 35.7 |
| GAUUCGCGUGAGAAGGACAUGAGGAUCACCCAUGUAGGAUAUCACGGUCCGUAGAGGAUUUCAAACCGUACUGGGUCAUAGUGU | – | – | 14.4 | 6.56 |
| GAUUCGCGUGAGAAGGACAUGAGGAUCACCCAUGUAGGAUAUCACGGUCCUUAGAGGAUUUCAAACCGUACUGGGUCAUAGUGU | – | – | 15.2 | 6.7 |
